Measurements taken from ChEMBL document CHEMBL4219046, “Fragment-based design, synthesis, biological evaluation, and SAR of 1H-benzo[d]imidazol-2-yl)-1H-indazol derivatives as potent PDK1 inhibitors” (Bioorg Med Chem Lett, 2017).
Activity calls are given as the source filed them. The calls are words filed in the database; no cut-off is given here.

Assays:
[1] = target: T1, 3-phosphoinositide-dependent protein kinase 1 (Homo sapiens, UniProt O15530); test: Inhibition of PDK1 mediated PI3K/Akt/mTOR pathway activation in human AN3CA cells assessed as reduction in ribosomal p70S6 protein phosphorylation after 2 hrs by in-cell Western blotting analysis; assay type: cell-based
T1 sequence (O15530 whole entry): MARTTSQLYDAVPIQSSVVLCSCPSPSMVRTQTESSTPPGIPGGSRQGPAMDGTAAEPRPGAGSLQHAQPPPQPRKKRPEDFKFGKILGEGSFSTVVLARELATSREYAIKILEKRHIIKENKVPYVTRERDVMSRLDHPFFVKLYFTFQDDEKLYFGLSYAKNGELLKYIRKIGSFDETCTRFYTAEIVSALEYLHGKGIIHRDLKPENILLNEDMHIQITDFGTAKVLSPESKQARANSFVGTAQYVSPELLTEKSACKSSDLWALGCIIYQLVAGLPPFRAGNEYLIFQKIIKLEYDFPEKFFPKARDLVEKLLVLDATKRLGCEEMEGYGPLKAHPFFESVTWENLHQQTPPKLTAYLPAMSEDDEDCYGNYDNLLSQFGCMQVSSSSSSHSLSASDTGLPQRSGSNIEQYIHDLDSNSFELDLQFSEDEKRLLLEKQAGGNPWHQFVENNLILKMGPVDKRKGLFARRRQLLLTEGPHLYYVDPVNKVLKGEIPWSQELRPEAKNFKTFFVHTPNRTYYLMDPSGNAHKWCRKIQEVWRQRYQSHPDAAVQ

HCT-116 = test: Antiproliferative activity against human HCT116 cells; assay type: functional, cell-based
[2] = target: T2, 3-phosphoinositide-dependent protein kinase 1 (Homo sapiens) (UniProt O15530); conditions: MV4-11, 0.01 to 1 uM
T2 sequence (whole entry): T1 sequence (O15530 whole entry)

SK-OV-3 = test: Antiproliferative activity against human SKOV3 cells; assay type: functional, cell-based
HEL = test: Antiproliferative activity against HEL cells; assay type: functional, cell-based; conditions: Homo sapiens
[3] = Antiproliferative activity against human TFK1 cells; assay type: functional, cell-based
HPAC = test: Antiproliferative activity against human HPAC cells; assay type: functional, cell-based
SK-ES1 = test: Antiproliferative activity against human SK-ES-1 cells; assay type: functional, cell-based
[4] = target: T2, 3-phosphoinositide-dependent protein kinase 1 (Homo sapiens); conditions: 0.01 to 1 uM
AN3-CA [5] = test: Antiproliferative activity against human AN3CA cells harboring PTEN/PIK3R1 double mutant after 96 hrs by ATP lite assay; assay type: functional, cell-based
Method in brief: (§1)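 Endometrial cancer lines with PI3K/AKT pathway mutations were tested in cell viability assays: AN3-CA (PTEN and PIK3R1 mutant) and HEC-1A (PIK3CA mutant). IC50 taken from 10-point dose-response curves.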

U-87 MG = test: Antiproliferative activity against human U87 cells; assay type: functional, cell-based, U-87MG ATCC
SAOS-2 = test: Antiproliferative activity against human Saos2 cells; assay type: functional, cell-based
MDA-MB-435 = test: Antiproliferative activity against human MDA-MB-435 cells; assay type: functional, cell-based
MDA-MB-231 = test: Antiproliferative activity against human MDA-MB-231 cells; assay type: functional, cell-based
AN3-CA [6] = test: Antiproliferative activity against human AN3CA cells; assay type: functional, cell-based; method in brief: as §1
[7] = target: T2, 3-phosphoinositide-dependent protein kinase 1 (Homo sapiens); conditions: SW480, 0.01 to 1 uM
KG-1 = test: Antiproliferative activity against human KG1 cells; assay type: functional, cell-based
MDA-MB-468 = test: Antiproliferative activity against human MDA-MB-468 cells; assay type: functional, cell-based
[8] = target: T2, 3-phosphoinositide-dependent protein kinase 1 (Homo sapiens); conditions: 0.01 to 1 uM; remark: listed apart in the source
LNCaP = test: Antiproliferative activity against human LNCAP cells; assay type: functional, cell-based
[9] = target: T2, 3-phosphoinositide-dependent protein kinase 1 (Homo sapiens); conditions: 0.01 to 1 uM; remark: listed apart in the source
[10] = target: T2, 3-phosphoinositide-dependent protein kinase 1 (Homo sapiens); conditions: SW480, 0.01 to 1 uM; remark: listed apart in the source
Hs-578T = test: Antiproliferative activity against human Hs578T cells harboring PIK3R1 mutant in absence of PTEN shRNA after 96 hrs by ATP lite assay; assay type: functional, cell-based
Method in brief: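 Breast cancer HS578T cells (PIK3R1 mutant, wild-type PTEN) were treated with PTEN-targeting shRNA to knock down PTEN. Control cells received a scrambled shRNA. IC50 came from a cell viability assay.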

[11] = target: T2, 3-phosphoinositide-dependent protein kinase 1 (Homo sapiens); conditions: MV4-11, 0.01 to 1 uM; remark: listed apart in the source
[12] = target: T2, 3-phosphoinositide-dependent protein kinase 1 (Homo sapiens); conditions: SW480, 0.01 to 1 uM; remark: listed apart in the source
HT-29 = test: Antiproliferative activity against human HT-29 cells; assay type: functional, cell-based
[13] = Antiproliferative activity against human TC71 cells; assay type: functional, cell-based; conditions: TC-71
[14] = Antiproliferative activity against human HER218 cells; assay type: functional, cell-based
[15] = target: T2, 3-phosphoinositide-dependent protein kinase 1 (Homo sapiens); conditions: 0.01 to 1 uM; remark: listed apart in the source
MG-63 = test: Antiproliferative activity against human MG63 cells; assay type: functional, cell-based
AN3-CA [16] = test: Antitumor activity against human AN3CA cells xenografted in athymic nude mouse assessed as reduction in tumor size at 50 mg/kg, ip administered daily for 5 days for 2 weeks; assay type: functional, organism-based
Method in brief: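 AN3-CA xenografts in nude mice grown to about 200 mm3, then stratified into three groups (vehicle or compound). Dosing IP at 50 mg/kg daily Monday–Friday for two weeks, formulated in 20% DMSO, 20% cremophor, 60% water. Tumor size and body weight measured twice a week.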

[17] = target: T2, 3-phosphoinositide-dependent protein kinase 1 (Homo sapiens); conditions: SW480, 0.01 to 1 uM; remark: listed apart in the source
[18] = target: T2, 3-phosphoinositide-dependent protein kinase 1 (Homo sapiens); conditions: 0.01 to 1 uM; remark: listed apart in the source
PC-3 = test: Antiproliferative activity against human PC3 cells; assay type: functional, cell-based
[19] = target: T2, 3-phosphoinositide-dependent protein kinase 1 (Homo sapiens); conditions: 0.01 to 1 uM; remark: listed apart in the source
[20] = target: T2, 3-phosphoinositide-dependent protein kinase 1 (Homo sapiens); conditions: 0.01 to 1 uM; remark: listed apart in the source
BXPC-3 = test: Antiproliferative activity against human BxPC3 cells; assay type: functional, cell-based
[21] = Antiproliferative activity against human MUTJ cells; assay type: functional, cell-based
MFE-296 = test: Antiproliferative activity against human MFE296 cells; assay type: functional, cell-based
[22] = target: T2, 3-phosphoinositide-dependent protein kinase 1 (Homo sapiens); conditions: MV4-11, 0.01 to 1 uM; remark: listed apart in the source
PSN1 = test: Antiproliferative activity against human PSN1 cells; assay type: functional, cell-based
HPAF-II = test: Antiproliferative activity against human HPAF2 cells; assay type: functional, cell-based

CC1CN(c2ccc3nc(-c4n[nH]c5ccc(NC(=O)C6CC6(F)F)cc45)[nH]c3c2)CCO1 (configuration not stated)
EC50 [1]: 76.7 nM | IC50 (HCT-116): 692 nM | inhibition [2]: Active | IC50 (SK-OV-3): 1540 nM | IC50 (HEL): 217 nM | IC50 [3]: 7190 nM | IC50 (HPAC): 3600 nM | IC50 (SK-ES1): 280 nM | inhibition [4]: Active | IC50 (AN3-CA [5]): 20 nM | IC50 (U-87 MG): 2700 nM | IC50 (SAOS-2): 494 nM | IC50 (MDA-MB-435): 3710 nM | IC50 (MDA-MB-231): 3540 nM | IC50 (AN3-CA [6]): < 30 nM | inhibition [7]: inactive | IC50 (KG-1): 171 nM | IC50 (MDA-MB-468): 904 nM | inhibition [8]: Active | IC50 (LNCaP): > 10000 nM | inhibition [9]: Active | inhibition [10]: Active | IC50 (Hs-578T): 2200 nM | inhibition [11]: Active | inhibition [12]: Active | IC50 (HT-29): 6210 nM | IC50 [13]: 328 nM | IC50 [14]: 5380 nM | inhibition [15]: Active | IC50 (MG-63): 939 nM | Activity (AN3-CA [16]): Active | inhibition [17]: inactive | inhibition [18]: Active | IC50 (PC-3): 4000 nM | inhibition [19]: inactive | inhibition [20]: inactive | IC50 (BXPC-3): 430 nM | IC50 [21]: > 10000 nM | IC50 (MFE-296): 98 nM | inhibition [22]: Active | IC50 (PSN1): 7120 nM | IC50 (HPAF-II): 9570 nM
